Measured values from ChEMBL document CHEMBL3751758, “Cysteine-Rich Peptide Family with Unusual Disulfide Connectivity from Jasminum sambac” (J Nat Prod, 2015).
Activity calls are given as the source filed them. No cut-off for these calls is given here. Bridge positions count the residues as written; N and C are the ends. Peptide text beside a SMILES is read from it.

Columns and labels:
[1] = (§1) Stability of the compound in 100 mM sodium citrate buffer assessed as pepsin (unknown origin)-mediated compound degradation by measuring intact compound level at pH 2.5 at 37 degC after 4 hrs by UPLC analysis; type: ADME; details: human, buffer, pH 2.5, 4 h
[2] = Stability of the compound in NH4HCO3 buffer assessed as trypsin (unknown origin)-mediated degradation at pH 7.8 at 37 degC after 1 hr by UPLC analysis; type: ADME; details: human, pH 7.8, 1 h
[3] = molecular target: T1, Carboxypeptidase A1 (Homo sapiens, UniProt P15085); experiment: Stability of the compound in Tris buffer assessed as carboxypeptidase A (unknown origin)-mediated compound degradation at pH 7.5 at 37 degC after 4 hrs by UPLC analysis; type: ADME; details: pH 7.5, 4 h
T1 sequence (P15085 whole entry): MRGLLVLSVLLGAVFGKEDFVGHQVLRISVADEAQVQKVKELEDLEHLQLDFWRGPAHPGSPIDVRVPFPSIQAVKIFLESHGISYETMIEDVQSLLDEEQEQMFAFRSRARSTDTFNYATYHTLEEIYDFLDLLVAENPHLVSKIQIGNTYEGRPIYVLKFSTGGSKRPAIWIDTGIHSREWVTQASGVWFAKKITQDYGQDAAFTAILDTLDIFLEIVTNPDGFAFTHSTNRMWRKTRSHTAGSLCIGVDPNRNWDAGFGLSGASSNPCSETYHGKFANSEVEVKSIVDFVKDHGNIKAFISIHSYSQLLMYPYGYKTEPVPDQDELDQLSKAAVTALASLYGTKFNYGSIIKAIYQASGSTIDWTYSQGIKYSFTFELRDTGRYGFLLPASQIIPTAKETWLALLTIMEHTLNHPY
Outline: (§2)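 Peptide was incubated with or without carboxypeptidase A at 50:1 (w/w) in 50 mM Tris/100 mM NaCl pH 7.5 at 37 °C for up to 6 h. Collected peaks were checked by MALDI-TOF, and stability was judged from UPLC peak areas.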

[4] = Stability of the compound in boiling water assessed as compound remaining after 1 hr by UPLC analysis; type: physicochemical; details: read-out: Stability
[5] = test system: Staphylococcus aureus; experiment: Antibacterial activity against Staphylococcus aureus ATCC 12600 up to 100 uM by radial diffusion assay; type: functional, organism-based
Outline: (§3)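 Radial diffusion assay under low-salt conditions (10 mM Na3PO4). Strains were grown in trypticase soy broth. D4R peptide dendrimer was the positive control.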

[6] = test system: trypsin; experiment: Stability of the compound in NH4HCO3 buffer assessed as trypsin (unknown origin)-mediated degradation by measuring intact compound level at pH 7.8 at 37 degC after 8 hrs by UPLC analysis; type: ADME; details: human, read-out: Stability
[7] = test system: pepsin; experiment: as §1; type: ADME; details: human, pepsin in 100 mM sodium citrate buffer, pH 2.5; read-out: Stability
[8] = molecular target: T2, Carboxypeptidase A1 (Bos taurus) (UniProt P00730); experiment: Inhibition of bovine carboxypeptidase A using N-(4-methoxyphenylazoformyl)phenylalanine as substrate at 0.1 to 100 uM
T2 sequence (whole entry): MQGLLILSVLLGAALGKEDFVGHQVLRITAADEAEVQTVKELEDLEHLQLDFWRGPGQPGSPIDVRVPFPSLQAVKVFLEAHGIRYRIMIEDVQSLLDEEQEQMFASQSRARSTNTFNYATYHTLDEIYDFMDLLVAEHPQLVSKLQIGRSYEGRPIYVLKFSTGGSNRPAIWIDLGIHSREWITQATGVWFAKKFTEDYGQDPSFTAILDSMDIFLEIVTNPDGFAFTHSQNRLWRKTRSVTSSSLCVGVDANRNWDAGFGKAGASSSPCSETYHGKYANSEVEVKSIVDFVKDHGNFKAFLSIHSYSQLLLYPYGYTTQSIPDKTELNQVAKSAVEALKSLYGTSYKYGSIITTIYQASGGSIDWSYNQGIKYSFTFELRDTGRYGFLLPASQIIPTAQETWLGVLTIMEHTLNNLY
Outline: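 Peptide at 0.1–100 µM was combined with 0.1 mM N-(4-methoxyphenylazoformyl)phenylalanine substrate. The reaction was started with 25 nM bovine carboxypeptidase A, and substrate hydrolysis was followed at 350 nm.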

[9] = test system: Escherichia coli; experiment: Antibacterial activity against Escherichia coli ATCC 25922 up to 100 uM by radial diffusion assay; type: functional, organism-based; outline: as §3
[10] = molecular target: T3, carboxypeptidase A (Homo sapiens, UniProt P15085); experiment: Stability of the compound in Tris buffer assessed as carboxypeptidase A (unknown origin)-mediated compound degradation by measuring intact compound level at pH 7.5 at 37 degC after 6 hrs by UPLC analysis; type: ADME; details: read-out: Stability; outline: as §2
T3 sequence (P15085 whole entry): T1 sequence (P15085 whole entry)

[11] = test system: Vero; experiment: Cytotoxicity against African green monkey Vero cells at 10 uM after 24 hrs by Presto Blue-based cell viability assay; details: chlorocebus sabaeus
Outline: (§4)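 Cells were seeded at 8 x 10^3 per well in DMEM with 10% FBS and 1% penicillin/streptomycin, at 37 °C under 5% CO2. After 24 h, peptide was added at 0.01–10 µM in triplicate for 24 h. PrestoBlue was then added for 1 h at 37 °C and absorbance read at 570 nm. Controls were 1% Triton X-100 and PBS.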

[12] = test system: Candida albicans; experiment: Antifungal activity against Candida albicans 11006 up to 100 uM by radial diffusion assay; type: functional, organism-based; outline: as §3
[13] = test system: HUVEC; experiment: Cytotoxicity against HUVEC at 10 uM after 24 hrs by Presto Blue-based cell viability assay; details: human; outline: as §4
[14] = Hemolytic activity in human type O+ erythrocytes up to 10 uM after 4 hrs by spectrophotometric analysis; type: ADME, cell-based; details: erythrocyte
Outline: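 Erythrocytes came from fresh type O+ blood of a healthy volunteer. Cells were pelleted at 1000 rpm for 15 min, washed three times in PBS and diluted 100X in PBS. Peptide at various concentrations was mixed with an equal volume of cells for 4 h at 37 °C. Plates were spun at 1000 rpm for 5 min and supernatant absorbance read at 415 nm. Controls were 0.1% Triton X-100 and PBS.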

Stability [1]	Stability [2]	Stability [3]	remaining at 1 h [4] [%]	remaining at 8 h [6] [%]	remaining at 4 h [7] [%]	inhibition [8]	remaining at 6 h [10] [%]	SMILES	Activity [5]	Activity [9]	Activity [11]	Activity [12]	Activity [13]	Activity [14]
Unstable	Unstable	Unstable						CC(C)C[C@H](NC(=O)[C@@H]1CCCN1C(=O)[C@H](CO)NC(=O)[C@H](Cc1ccccc1)NC(=O)CNC(=O)[C@@H]1CCCN1C(=O)[C@@H]1CCCN1C(=O)[C@H](CCCN=C(N)N)NC(=O)[C@@H](N)CCCCN)C(=O)O						
			96	73	> 90	inactive	> 90	CC[C@H](C)[C@H](NC(=O)[C@@H](NC(=O)[C@H](CC(N)=O)NC(=O)[C@@H]1CSSC[C@@H]2NC(=O)[C@H](CC(=O)O)NC(=O)[C@H](CO)NC(=O)[C@H](CC(N)=O)NC(=O)[C@H](CO)NC(=O)[C@H](CCCNC(=N)N)NC(=O)[C@@H]3CSSC[C@H](NC(=O)[C@H]([C@@H](C)CC)NC(=O)[C@H](CCCNC(=N)N)NC(=O)[C@H](Cc4c[nH]c5ccccc45)NC(=O)[C@H]([C@@H](C)CC)NC(=O)[C@H]([C@@H](C)CC)NC(=O)[C@H](CC(N)=O)NC2=O)C(=O)N[C@@H](CCCNC(=N)N)C(=O)N[C@@H](CC(=O)O)C(=O)NCC(=O)N[C@@H](CSSC[C@H](NC(=O)[C@H](CC(C)C)NC(=O)[C@@H](N)CCC(N)=O)C(=O)N[C@@H](CC(C)C)C(=O)N[C@@H](CCC(N)=O)C(=O)N3)C(=O)N1)C(C)C)C(=O)O (H-QLCLQCRSNSDCNIIWRICRDGCCNVI-OH; disulfide 3-23, 6-19, 12-24)	inactive	inactive	Non-toxic	inactive	Non-toxic	Non-toxic
Unstable	Unstable	Unstable						CC(C)C[C@H](NC(=O)[C@H](CCCNC(=N)N)NC(=O)CNC(=O)[C@H](CCCNC(=N)N)NC(=O)[C@H](CCCNC(=N)N)NC(=O)[C@H](Cc1ccc(O)cc1)NC(=O)[C@H](CC(C)C)NC(=O)[C@@H](N)CCCNC(=N)N)C(=O)N[C@@H](Cc1ccc(O)cc1)C(=O)N[C@@H](CCCNC(=N)N)C(=O)N[C@@H](CCCNC(=N)N)C(=O)N[C@@H](CC(N)=O)C(=O)N[C@@H](Cc1cnc[nH]1)C(=O)N[C@H](C(=O)O)C(C)C (H-RLYRRGRLYRRNHV-OH)						
